Test results as given in the EternaBench riboswitch data.

Tested on: MS2 coat protein
Experiment: apparent Kd, MS2 coat protein; higher = weaker binding; RNA-MaP array; FMN 200 µM where present
Method in brief: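 Each design was made on Illumina sequencing-chip clusters by stalled E. coli RNA polymerase and titrated with SNAP-549-labelled MS2 coat protein from 0.7 or 1.5 nM, doubling to 3 µM, in the absence and then the presence of constant ligand. The buffer was 100 mM Tris-HCl pH 7.5, 80 mM KCl, 4 mM MgCl2, BSA, DTT, yeast tRNA and Tween-20. The apparent Kd is the median of filtered per-cluster fits of binding curves, with green signal normalised to red-channel RNA signal and control-cluster median Fmax.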

[1] = designed as: OFF switch for flavin mononucleotide, no ligand
[2] = ligand present: flavin mononucleotide, designed as: OFF switch for flavin mononucleotide
[3] = designed as: ON switch for flavin mononucleotide, no ligand
[4] = ligand present: flavin mononucleotide, designed as: ON switch for flavin mononucleotide

Row | Sequence | apparent Kd [1] [nM] | apparent Kd [2] [nM] | apparent Kd [3] [nM] | apparent Kd [4] [nM]
1 | AAGUAGAUCCGAGGAUAUACAAUCCGGAAACGGUACAUGAGGAUCACCCAUGUAGAAGGCGGAUCUACAGGUACUAAAGUACCG | 6.33 | 9.45 | – | –
2 | CUCGAGUGAGGAUAUUGAAUCGGCGGCUGACCGCACGAGCUCGAGAAGGCACAUGAGGAUCACCCAUGUGGGUC | 15.2 | 27.3 | – | –
3 | UGCGUCUAGACAGGAUAUCAAGGACGCCUACAUGAGGAUCACCCAUGUCGGCGGAGCAGCUCCGUUGAGAAGGGUCAUCGCAAC | – | – | 66.5 | 24.2
4 | UUUGUAAUGUCAGGAUAUAUAAUAAGUCAUACAGUAGAAGGGAUAAUUAUACUCAUGUACAUGAGGAUCACCCAUGUUAAAUAU | – | – | 80.1 | 45.6
5 | CCACGUCCCAUUAACAUGAGGAUCACCCAUGUCAAAAGACAUGAGGAUAUGCUACCUAAUUGGUAGCAGAAGGCAUGGACGUGG | – | – | 953 | 87.8
6 | CCGGAAACGGGUAGCCAGACAUGAGGAUCACCCAUGUGAUCAGAGGAUAUGGAUCCUAAUUGGAUCCAGAAGGCUGUCAGCUAC | – | – | 554 | 74.8
7 | AAAUUUAACGAAGGAUAUGGAUACAUGAGGAUCACCCAUGUAUAUUUUGUGAUCUUGUUUAAGAUCCAGAAGGUCGUAUACAUA | 24 | 56.1 | – | –
8 | ACUGAAGUCACAGGAUAUCAUAUGUCGGCACAUUGAGAAGGGUGACUGGGCUACAUGAGGAUCACCCAUGUGCCGUCGUAACAA | – | – | 104 | 80.4
9 | AAAAAGGGAGGAUAUACAUGAGGAUCACCCAUGUGAAAAAAAAAAAAAAAAAAAAAAAGUAGAAGGCCCAAAAA | 67.1 | 53.8 | – | –
10 | AAUAACAGAGGAUAUACUGUUUUAUGUGUUUAUUGUUUUGAACAUGAGGAUCACCCAUGUAGAAGGCUGAAUAA | 22.6 | 23.2 | – | –
11 | AAGUUAGGGAGAGGAUAUUGACAUGAGGAUCACCCAUGUAUUUGGGAGUGUUUACUGAAUUCUUACGAGAAGGCUUACGAAAUU | 344 | 259 | – | –
12 | GGAUAGGACAGAGGAUAUACGUGCUAGAAAUACUAGCAAAAUUUCCUCACAUGAGGAUCACCCAUGUAGAAGGCUGUCCUAUCG | 14.5 | 542 | – | –
13 | AUAUCCUUUUUAUACAUGAGGAUCACCCAUGUUUUUCUUACGUAGGAUAUCGUUGUUUUUUUUUACGAGAAGGACGUAGAAUGU | – | – | 23.6 | 23.9
14 | UACGUAUGAGGAUAUACAAACAGAAAAAUCAGACGUAACUGACAUGAGGAUCACCCAUGUAGAAGGCAUAUACA | 27.7 | 18.6 | – | –
15 | UGGAAACAUGAGGAUCACCCAUGUAAAAGGUGGUCAGGAUAUGCGAAAAGAAAAAGAAAAGUAGAAGGGACAAGAA | – | – | 459 | 1200
16 | GAAAGGGCAGGAUAUGCAUGUUGGCAAAAUUCUCAGCAAGAACAUGAGGAUCACCCAUGUAGAAGGGCCAACGG | 42.3 | 59.9 | – | –
17 | GUAACAUGAGGAUCACCCAUGUAUAGAACACUCAAUAGAUCUGAGGAUAUAGUGGAAUUUACACACUAGAAGGCAGUGGGUGCA | – | – | 75.3 | 33.6
18 | UGAUCUAUGUAGAAGGCCCAUAUCUAUAUUUAGGGAGGAUAUACAUGAGGAUCACCCAUGUAUAGAGCGGGUGGACCCGUCACC | 26.7 | 62.1 | – | –
19 | AACAGGGAUUCAGGAUAUAUUAGCCGAGGCCGCGUAGAAGGGAAAUCCUGACAUGAGGAUCACCCAUGUCGACCCGCCUUCCAC | – | – | 23.1 | 22.9
20 | CAGUUUUGAGGAUAUCCAUCCUCCUACAUGAGGAUCACCCAUGUUUCCCUCUGGGUUUUCGGAGAAGGCAGUUAUU | 326 | 283 | – | –
21 | CCGGAUACGGGUAGCUGACAUGAGGAUCACCCAUGUGAAUCUGAGGAUAUGGAUCCUAAUUGGAUCCAGAAGGCAGUCAGCUAC | – | – | 618 | 61.5
22 | UGAAAUCAUGUAGGAUAUGCAUGGCGAAGCUACGCAGAAGGACAUGAGGAUCACCCAUGUUCUAGCGUCUGAGUACAGAUGCAA | 19.6 | 64.9 | – | –
23 | GUUUUACAUGAGGAUCACCCAUGUGAGGAUAUAUUGUUAUUUUUAAUAUUUUUUAGUGGUAGAAGGCGCGUGAU | 31.4 | 26 | – | –
24 | GGAAGUCAAAGACUUCCUUAACGAACAUGAGGAUCACCCAUGUAGGAUAUGCUACUCAAAGAGUAGCAGAAGGACAUGUGUCUU | 32.1 | 168 | – | –
25 | CAGACACAUGAGGAUCACCCAUGUGAGGAUAUGCGUACGUUGUCCGUAGGCGACGUGCGCAGAAGGCGCAUUGG | 110 | 252 | – | –
26 | CAAGUCAUAGCUUCUUAGCCAGCCAGAAGGGUCUACAUGAGGAUCACCCAUGUGGUCUCGAAGGGACAGGAUAUGGAGGGCGUA | 11.1 | 37.7 | – | –
27 | UCCAAACCGUAGAAGGGUGACAUGAGGAUCACCCAUGUGCAGCAGCCGUGAACGGCCAUGCUGCCACAGGAUAUACGGAGGAGU | – | – | 28.9 | 67.3
28 | GUCGUUUCUGAGGAUAUUAUUUUUUUCGAUUGAUAAGAAGGCAGUACAUGAGGAUCACCCAUGUGGGUUGUCUG | 30 | 97.3 | – | –

Row | Sequence | apparent Kd [1] [nM] | apparent Kd [2] [nM] | apparent Kd [3] [nM] | apparent Kd [4] [nM]
29 | UGGUACUACGGAGGAUAUCAUGUAGAUACAUGAGGAUCACCCAUGUCGUACGAGAGUACGGAGAUUGAGAAGGCCGUAGUACCU | – | – | 30.5 | 15.1
30 | AAUUAUUUUUGAGGAUAUCGUGGUGAAACACCACGAGAAGGCAAGAUACACAUGAGGAUCACCCAUGUGAGCCUGAUGCUUAUG | 16.9 | 21.4 | – | –
31 | CUCUUGUAAGGAUAUGACUACAUAAAAAAAAAAAAAUGUAGUCAGAAGGUACAUGAGGAUCACCCAUGUACAAA | 22.7 | 25.6 | – | –
32 | GGUGCACAUGAGAAGGCGAUCAUGAAACAUGAUCGAGGAUAUCAUGUAAACAUGAGGAUCACCCAUGUAUGGGAAAAGUGCACC | – | – | 114 | 10.9
33 | GGGUACAUCGGAGGAUAUCAUGUAAAUACAUGAGGAUCACCCAUGUCGAUUGAGACAUCGGAGAUUGAGAAGGCCGAUGUACCG | – | – | 74.5 | 534
34 | AAGAUGUAAGGAUAUGCUGCUCGUCACAAAAGUGAUGAGUAGCAGAAGGUACAUGAGGAUCACCCAUGUAGAGA | 31.4 | 55.7 | – | –
35 | UGUGUCUGUAGAGGAUAUCCGGGCGUUCGGCUAGGAGAAGGCUGCAACACAUGAGGAUCACCCAUGUAGGUUGUGUCUCCCUAC | 9.9 | 29.7 | – | –
36 | GAAGAAAAGGCAGGAUAUCAGAAACACAUGAUAAGGAGAUGCAACAUGAGGAUCACCCAUGUAAAUGAGAAGGGCCGCCCUUCC | 35.6 | 62.1 | – | –
37 | CGCAUGCGUAGAAUUAGCAGCUGACAGGAUAUGACAUGAGGAUCACCCAUGUGAAUUAAGAAGAGUCAGAAGGGUCACGAUGCG | 9.98 | 9.98 | – | –
38 | CGUAACUGCAUAGGAUAUUGAUACAUGAGGAUCACCCAUGUUUUUGGGAUUAGUAAUAUAUUAAGCAAGAAGGAUGGAGUUACG | – | – | 74.2 | 39.9
39 | GACAGUGCUAAUAAAUAAGAUCUACAUGAGGAUCACCCAUGUAAGGAUAUCGUCAGGAAUACUGACGAGAAGGUACAUGCACUG | 15.4 | 26.2 | – | –
40 | GUGUAGAUAGGAUAUGCUUAGAGCUUACGAAAGUAGGCUCUACAUGAGGAUCACCCAUGUAGAAGGGUCUACAC | 31.3 | 19.1 | – | –
41 | CGUCCGUGGGUAGUGAUCGUACAUGAGGAUCACCCAUGUGAGAAGGAUAUGCAUGCACGCGGACAGCAGAAGGUCUCACAACAA | 133 | 429 | – | –
42 | AAAAAGGCAGGAUAUACAUGAGGAUCACCCAUGUAAAGAAAGAAAGAAGAAAGGGAAAGUAGAAGGGCCAAAAA | 38.2 | 46 | – | –
43 | UCAUAAUUGAUCCUAUUUACCAACAUGAGGAUCACCCAUGUGCAGGAUAUGCUAAAGAUAGAUAAGCAGAAGGGCAAAUACAUA | 162 | 756 | – | –
44 | UGAGCAAGAGGAUAUACAAGGCGACCGUGAGGUCGAGGGUUACAUGAGGAUCACCCAUGUAGAAGGCUUGUUCU | 37.1 | 323 | – | –
45 | GCAUGGUGAGGAUAUGCAGAAGGGCAACGGUCAUCAUGACUACAUGAGGAUCACCCAUGUAGAAGGCACACAUG | 44.3 | 54.8 | – | –
46 | GGGAAUAAACCCGUCUCCGCCCAACCAGAAGGGCACGAUAAUAUUACAUGAGGAUCACCCAUGUUGCAGGAUAUGGUGGGCCUC | – | – | 180 | 76.9
47 | AUAUUGUGAGGAUAUGAACAUAGUAUCGAAAGAUACUAAGUUCAGAAGGCACAUGAGGAUCACCCAUGUUUCUC | 70.2 | 738 | – | –
48 | CUUGAUCUUGUCAGGAUAUACCUGCCUAGUUGGAGGUAGAAGGGACAUGAGGAUCACCCAUGUAGCCAACCGAC | 16.9 | 19.2 | – | –
49 | AUAUAUAACUAAGGAUAUCUGUAUUUUGUUGAAACAUGAGGAUCACCCAUGUUCAUGAAAUUAUAGGAGAAGGUAGAUAUAUAU | – | – | 4.93 | 4.54
50 | GGAGCUCACAUGAACAUGAGGAUCACCCAUGUAAAUUCUCAUGAGGAUAUGGAUCCUAAUUGGAUCCAGAAGGCAUGGAGCUCC | – | – | 1350 | 316
51 | UAGGCGAACAUGAGGAUCACCCAUGUACGCGGUAUAUGAGCGAGAAGGGUAUGAUGUGUGGUCCUACAGGAUAUCGCUAAUAAA | – | – | 26.2 | 6.52
52 | GGCAGAGACGUUAACAUGAGGAUCACCCAUGUCGAAGGAGAUGAGGAUAUCGUAUACGAUGUAUAUGAGAAGGCAUGGUCUGCC | – | – | 18.8 | 7.6
53 | CGUGCACAUGAGGAUCACCCAUGUCGUCGCGAUCAAGGAUAUGAAAGCAGCGUUAUGUUAUCAGAAGGUGAACCUC | – | – | 28.1 | 21.9
54 | GCAUCCUGGUAGAAGGGACAUCGGCUGGUAAGCAUCAUCUCCUUCUCACAUGAGGAUCACCCAUGUCAGGAUAUACCAGGACGC | 12.3 | 42.1 | – | –
55 | UAGAAGUCAGGAUAUGCAUGGCGGGACUUGCGUCGUGGCGUGCAGAAGGGACAUGAGGAUCACCCAUGUGGAGC | 116 | 169 | – | –
